Among the data in ChEMBL document CHEMBL1123252, “Design and synthesis of potent and specific renin inhibitors containing difluorostatine, difluorostatone, and related analogues” (J Med Chem, 1986) are IC50 values, retold here.

Where a SMILES comes first, the peptide text is derived from it. [ ]: non-standard residue; d: D form. The star is where a group is joined. Ala(2H-imidazol-2-yl) = N[C@@H](CC1N=CC=N1)C(=O)O; Sta = CC(C)C[C@H](N)[C@@H](O)CC(=O)O; NHCH2(2-pyridyl) = c1ccc(CN*)nc1; Boc = CC(C)(C)OC(=O)*

This assay addresses T1, Renin (Homo sapiens, UniProt P00797).
T1 sequence (P00797 whole entry): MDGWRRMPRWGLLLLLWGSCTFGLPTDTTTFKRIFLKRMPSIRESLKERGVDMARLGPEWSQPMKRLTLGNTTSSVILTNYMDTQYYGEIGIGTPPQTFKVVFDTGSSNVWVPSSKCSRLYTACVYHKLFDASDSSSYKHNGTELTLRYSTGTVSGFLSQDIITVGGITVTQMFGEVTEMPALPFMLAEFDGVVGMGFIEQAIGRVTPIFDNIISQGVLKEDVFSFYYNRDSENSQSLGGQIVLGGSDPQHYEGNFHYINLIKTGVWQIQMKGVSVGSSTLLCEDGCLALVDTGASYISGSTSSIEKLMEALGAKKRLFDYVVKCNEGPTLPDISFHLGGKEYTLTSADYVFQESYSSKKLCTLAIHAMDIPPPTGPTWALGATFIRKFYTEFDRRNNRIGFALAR
The experiment in a line: Inhibition of human plasma renin. Format: cell-free. An outline of the steps:
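Lyophilized human plasma with 0.1% EDTA, plus phenylmethanesulfonyl fluoride and maleate buffer pH 6.0. Inhibitor given in 1% Tween 80 in water. Angiotensin I generated over 90 min at 37 °C and measured by radioimmunoassay kit. Percent inhibition taken versus control tubes. IC50 estimated graphically from 3-4 concentrations on semilog plot.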

For orientation: IC50 means the concentration at which inhibition is half-maximal. For `CC[C@H](C)[C@H](NC(=O)C(F)(F)C(=O)[C@H](CC(C)C)NC(=O)[C@H](CC1N=CC=N1)NC(=O)[C@H](Cc1ccccc1)NC(=O)OC(C)(C)C)C(=O)NCc1ccccn1`, it took 0.52 nM to reach half-maximal inhibition (IC50). That is a sub-nanomolar value.

For `CC[C@H](C)[C@H](NC(=O)CC(=O)[C@H](CC(C)C)NC(=O)[C@H](CC1N=CC=N1)NC(=O)[C@H](Cc1ccccc1)NC(=O)OC(C)(C)C)C(=O)NCc1ccccn1`, the 50% inhibitory concentration (IC50) was 34 nM.

`CC[C@H](C)[C@H](NC(=O)C(F)(F)[C@H](O)[C@H](CC(C)C)NC(=O)[C@H](CC1N=CC=N1)NC(=O)[C@H](Cc1ccccc1)NC(=O)OC(C)(C)C)C(=O)NCc1ccccn1` gave an IC50 of 12 nM.

Take `CC[C@H](C)[C@H](NC(=O)C(F)(F)[C@H](O)[C@H](CC1CCCCC1)NC(=O)[C@H](CC1N=CC=N1)NC(=O)[C@H](Cc1ccccc1)NC(=O)OC(C)(C)C)C(=O)NCc1ccccn1`: the 50% inhibitory concentration (IC50) was found to be 0.57 nM.

The compound `CC[C@H](C)[C@H](NC(=O)C(F)(F)[C@@H](O)[C@H](CC(C)C)NC(=O)[C@H](CC1N=CC=N1)NC(=O)[C@H](Cc1ccccc1)NC(=O)OC(C)(C)C)C(=O)NCc1ccccn1` came in with an IC50 of 730 nM. This IC50 is about 1300-fold higher than that of the compound before.

Compound `CC[C@H](C)[C@H](NC(=O)C(F)(F)[C@H](O)[C@H](Cc1ccccc1)NC(=O)[C@H](CC1N=CC=N1)NC(=O)[C@H](Cc1ccccc1)NC(=O)OC(C)(C)C)C(=O)NCc1ccccn1` showed a half-inhibitory concentration (IC50) of 13 nM.

In turn, `CC[C@H](C)[C@H](NC(=O)C(F)(F)C(=O)[C@H](CC1CCCCC1)NC(=O)[C@H](CC1N=CC=N1)NC(=O)[C@H](Cc1ccccc1)NC(=O)OC(C)(C)C)C(=O)NCc1ccccn1` registered a concentration for half-maximal inhibition (IC50) of 2.5 nM.

In the case of `CC[C@H](C)[C@H](NC(=O)C(F)(F)C(=O)[C@H](Cc1ccccc1)NC(=O)[C@H](CC1N=CC=N1)NC(=O)[C@H](Cc1ccccc1)NC(=O)OC(C)(C)C)C(=O)NCc1ccccn1`, the IC50 is 1.3 nM.

On to `CC[C@H](C)[C@H](NC(=O)C[C@H](O)[C@H](CC(C)C)NC(=O)[C@H](CC1N=CC=N1)NC(=O)[C@H](Cc1ccccc1)NC(=O)OC(C)(C)C)C(=O)NCc1ccccn1` (Boc-F[Ala(2H-imidazol-2-yl)][Sta]I-{NHCH2(2-pyridyl)}), for which the half-maximal inhibitory concentration (IC50) is 1.7 nM.
